Converted amounts (≈) assume the structure as drawn.
Experiments:
Type in all cases: functional
Helicobacter pylori [1] = assay: Anti-bacterial activity against Helicobacter pylori Clinical isolate F1 measured after 72 hrs incubation by modified broth dilution method
Helicobacter pylori [2] = assay: Bactericidal activity against Helicobacter pylori Clinical isolate F1 measured after 72 hrs of incubation under microaerophilic conditions by modified broth dilution method; conditions: read-out: MBC99.9
Method in brief: (§1)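 H. pylori (NCTC 11637, F1, 23, F4). Wells with no visible growth in the MIC assay spotted (10 μL) onto Skirrow agar. Plates incubated 72 h at 37 °C, microaerophilic, 100% humidity. MBC = concentration killing 99.9% of the initial inoculum. Triplicate, on at least three different days.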

Helicobacter pylori [3] = assay: Anti-bacterial activity against Helicobacter pylori Clinical isolate 23 measured after 72 hrs incubation by modified broth dilution method
Helicobacter pylori [4] = assay: Bactericidal activity against Helicobacter pylori Clinical isolate 23 measured after 72 hrs of incubation under microaerophilic conditions by modified broth dilution method; conditions: read-out: MBC99.9; method in brief: as §1
Helicobacter pylori [5] = assay: Anti-bacterial activity against Helicobacter pylori NCTC 11637 measured after 72 hrs incubation by modified broth dilution method
Helicobacter pylori [6] = assay: Bactericidal activity against Helicobacter pylori NCTC 11637 measured after 72 hrs of incubation under microaerophilic conditions by modified broth dilution method; conditions: read-out: MBC99.9; method in brief: as §1
Helicobacter pylori [7] = assay: Anti-bacterial activity against Helicobacter pylori Clinical isolate F4 measured after 72 hrs incubation by modified broth dilution method
Helicobacter pylori [8] = assay: Bactericidal against Helicobacter pylori Clinical isolate F4 measured after 72 hrs of incubation under microaerophilic conditions by modified broth dilution method; conditions: read-out: MBC99.9; method in brief: as §1
Helicobacter pylori [9] = assay: Anti-bacterial activity against Helicobacter pylori measured after 72 hrs incubation by modified broth dilution method
Helicobacter pylori [10] = assay: Bactericidal against Helicobacter pylori measured after 72 hrs of incubation under microaerophilic conditions by modified broth dilution method
Method in brief: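 Wells with no visible growth in the MIC assay spotted (10 μL) onto Skirrow agar. Plates incubated 72 h at 37 °C, microaerophilic, 100% humidity. Triplicate, on at least three different days.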

Row | SMILES | MIC (Helicobacter pylori [1]) [µg/mL] | MIC (Helicobacter pylori [3]) [µg/mL] | MIC (Helicobacter pylori [5]) [µg/mL] | MIC (Helicobacter pylori [7]) [µg/mL] | MIC50 (Helicobacter pylori [9]) [µg/mL] | MIC90 (Helicobacter pylori [9]) [µg/mL] | MBC (Helicobacter pylori [2]) [µg/mL] | MBC (Helicobacter pylori [4]) [µg/mL] | MBC (Helicobacter pylori [6]) [µg/mL] | MBC (Helicobacter pylori [8]) [µg/mL] | MBC90 (Helicobacter pylori [10]) [µg/mL] | MBC (Helicobacter pylori [10]; Helicobacter pylori, read-out: MBC99.9) [µg/mL]
1 | COc1cc(C=O)ccc1O [VANILLIN] | > 128 | > 128 | > 128 | 128 (≈ 841 µM) | > 128 | > 128 | > 128 | > 128 | > 128 | 128 (≈ 841 µM) |  | > 128
2 | COc1ccc(/N=N/c2cc(C(C)C)c(OC(=S)N(C)C)cc2C)cc1 | 128 (≈ 345 µM) | 128 (≈ 345 µM) | > 128 | 128 (≈ 345 µM) | 128 (≈ 345 µM) | > 128 | > 128 | 128 (≈ 345 µM) | > 128 | 128 (≈ 345 µM) | >128 | 
3 | Cc1ncc([N+](=O)[O-])n1CCO [METRONIDAZOLE] | 2 (≈ 11.7 µM) | 1 (≈ 5.84 µM) | 256 (≈ 1500 µM) | 32 (≈ 187 µM) | 2 (≈ 11.7 µM) | 256 (≈ 1500 µM) | 2 (≈ 11.7 µM) | 1 (≈ 5.84 µM) | 256 (≈ 1500 µM) | 32 (≈ 187 µM) | 256 (≈ 1500 µM) | 
4 | COc1cc(C=O)cc(/N=N/c2cccc(Cl)c2)c1O | 128 (≈ 440 µM) | 128 (≈ 440 µM) | 128 (≈ 440 µM) | 128 (≈ 440 µM) | 128 (≈ 440 µM) | > 128 | 128 (≈ 440 µM) | 128 (≈ 440 µM) | > 128 | 128 (≈ 440 µM) | >128 | 

The next lines start with results.

Row | MIC (Helicobacter pylori [1]) [µg/mL] | MIC (Helicobacter pylori [3]) [µg/mL] | MIC (Helicobacter pylori [5]) [µg/mL] | MIC (Helicobacter pylori [7]) [µg/mL] | MIC50 (Helicobacter pylori [9]) [µg/mL] | MIC90 (Helicobacter pylori [9]) [µg/mL] | SMILES | MBC (Helicobacter pylori [2]) [µg/mL] | MBC (Helicobacter pylori [4]) [µg/mL] | MBC (Helicobacter pylori [6]) [µg/mL] | MBC (Helicobacter pylori [8]) [µg/mL] | MBC90 (Helicobacter pylori [10]) [µg/mL] | MBC (Helicobacter pylori [10]; Helicobacter pylori, read-out: MBC99.9) [µg/mL]
5 | 128 (≈ 274 µM) | 128 (≈ 274 µM) | > 128 | > 128 | > 128 | > 128 | Cc1cc(O)c(C(C)C)cc1C1(c2cc(C(C)C)c(O)cc2C)OS(=O)(=O)c2ccccc21 | 128 (≈ 274 µM) | > 128 | > 128 | > 128 | >128 | 
6 | > 128 | > 128 | 128 (≈ 248 µM) | > 128 | > 128 | > 128 | Cc1cc(/N=N/c2ccc(Br)cc2)c(C(C)C)c(/N=N/c2ccc(Br)cc2)c1O | > 128 | > 128 | 128 (≈ 248 µM) | > 128 | >128 | 
7 | 16 (≈ 55 µM) | 64 (≈ 220 µM) | 64 (≈ 220 µM) | 64 (≈ 220 µM) | 64 (≈ 220 µM) | 64 (≈ 220 µM) | COc1cc(C=O)cc(/N=N/c2ccccc2Cl)c1O | 16 (≈ 55 µM) | 64 (≈ 220 µM) | 64 (≈ 220 µM) | 64 (≈ 220 µM) | 64 (≈ 220 µM) | 
8 | > 128 | > 128 | > 128 | > 128 | > 128 | > 128 | C=CCc1cc(/N=N/c2cccc(OC)c2)c(O)c(OC)c1 | > 128 | > 128 | > 128 | > 128 | >128 | 

Source: ChEMBL document CHEMBL6109036, “Azo derivatives of monoterpenes as anti-Helicobacter pylori agents: from synthesis to structure-based target investigation” (RSC Med Chem, 2025)
